From ChEMBL document CHEMBL1157852, “Modulation of doxorubicin activity in cancer cells by conjugation with fatty acyl and terpenyl hydrazones” (Eur J Med Chem, 2010)
Active and inactive are the calls of the source. The rule behind the calls is not given here.

Experiments:
[1] = test system: Nucleic Acid; test: Binding affinity to Escherichia coli pBR322 DNA assessed as effect on DNA electrophoretic mobility at 5 to 25 uM after 24 hrs; format: nucleic-acid assay
Summary of the method: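 pBR322 plasmid DNA from a TE stock incubated with compound at 0, 5, 10 and 25 µM, in the dark at 37 °C for 24 h. Samples run on 1% agarose gel in 0.5× TBE for 4 h at 66 V. Read-out: shifts in mobility of the open circular and covalently closed circular forms.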

[2] = Cytotoxicity against human 518A2 cells after 24 hrs by MTT assay; format: functional, cell-based; conditions: 518A2, 24 h
Summary of the method: (§1)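 MTT assay. Cells seeded and cultured 24 h, then exposed to compound for 24, 48 or 72 h. MTT added to a final 0.05% (HL-60, 518A2) or 0.1% (KB-V1, MCF-7) for 2 h. Formazan dissolved in 10% SDS/DMSO with 0.6% acetic acid; absorbance read at 570 nm against 630 nm background. Viability taken relative to untreated controls (100%). IC50 from concentration-response curves, mean ± SD of four independent experiments.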

[3] = Cytotoxicity against human 518A2 cells after 72 hrs by MTT assay; format: functional, cell-based; conditions: 518A2, 72 h; summary of the method: as §1
[4] = test system: HL-60; test: Cytotoxicity against human HL60 cells after 24 hrs by MTT assay; format: functional, cell-based; conditions: HL-60, 24 h; summary of the method: as §1
[5] = test system: HL-60; test: Cytotoxicity against human HL60 cells after 48 hrs by MTT assay; format: functional, cell-based; conditions: HL-60, 48 h; summary of the method: as §1
[6] = test system: HL-60; test: Cytotoxicity against human HL60 cells after 72 hrs by MTT assay; format: functional, cell-based; conditions: HL-60, 72 h; summary of the method: as §1
[7] = Cytotoxicity against human vinblastine-resistant KBV1 cells after 24 hrs by MTT assay; format: functional, cell-based; conditions: KB-V1, 24 h; summary of the method: as §1
[8] = Cytotoxicity against human vinblastine-resistant KBV1 cells after 72 hrs by MTT assay; format: functional, cell-based; conditions: KB-V1, 72 h; summary of the method: as §1
[9] = test system: MCF7; test: Cytotoxicity against human topotecan-resistant MCF7 cells after 24 hrs by MTT assay; format: functional, cell-based; conditions: MCF7, 24 h; summary of the method: as §1
[10] = test system: MCF7; test: Cytotoxicity against human topotecan-resistant MCF7 cells after 48 hrs by MTT assay; format: functional, cell-based; conditions: MCF7, 48 h; summary of the method: as §1
[11] = test system: MCF7; test: Cytotoxicity against human topotecan-resistant MCF7 cells after 72 hrs by MTT assay; format: functional, cell-based; conditions: MCF7, 72 h; summary of the method: as §1
[12] = Cytotoxicity against human vinblastine-resistant KBV1 cells after 72 hrs by MTT assay in presence of 24 mM ABC transporter inhibitor verapamil hydrochloride; format: functional, cell-based; conditions: KB-V1, 72 h, in the assay text read “24 uM” for “24 mM”
Summary of the method: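 MTT viability assay on P-gp-overexpressing KB-V1/Vbl cells with 24 µM verapamil hydrochloride added before the compound; 72 h exposure. Formazan read at 570/630 nm relative to untreated controls. IC50 from concentration-response curves, mean ± SD of four independent experiments.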

[13] = Cytotoxicity against human doxorubicin-resistant KBV1 cells by MTT assay; format: functional, KB-V1
[14] = test system: MCF7; test: Ratio of compound IC50 to doxorubicin IC50 for human doxorubicin-resistant MCF7 cells; format: functional
[15] = test system: HL-60; test: Induction of apoptosis in human HL60 cells assessed as DNA ladder formation at 5 uM after 24 hrs by agarose gel electrophoresis; format: functional, cell-based
Summary of the method: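 HL-60 cells incubated with 5 µM compound for 24 h, then examined for DNA ladder patterns.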

[16] = test system: HL-60; test: Induction of apoptosis in human HL60 cells assessed as increase of caspase 3 activity at 5 uM after 12 hrs by luminometric assay; format: functional, cell-based
Summary of the method: (§2)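 HL-60 and 518A2 cells treated with 5 µM compound and sampled at intervals from 1 to 24 h. Lysed in 50 mM Tris-HCl pH 7.4, 150 mM NaCl, 1% Triton X-100 with protease inhibitors for 15 min at 4 °C, spun at 800 g. Protein measured by Bradford. Caspase-3/7, -8 and -9 activities read with luminogenic peptide substrates; reported as relative luminescence.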

[17] = test system: HL-60; test: Induction of apoptosis in human HL60 cells assessed as increase of caspase 8 activity at 5 uM after 4 to 24 hrs by luminometric assay; format: functional, cell-based; summary of the method: as §2
[18] = test system: HL-60; test: Induction of apoptosis in human HL60 cells assessed as increase of caspase 9 activity at 5 uM after 8 hrs by luminometric assay; format: functional, cell-based
Summary of the method: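 HL-60 leukaemia cells were treated with test compound and sampled at intervals from 1 to 24 h. Protein was measured by Bradford. Caspase-9 (Caspase-Glo 8 for line 1) was read from a luminogenic peptide substrate as relative luminescence.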

[19] = test system: 518A2; test: Induction of apoptosis in human 518A2 cells assessed as increase of caspase 8 activity at 5 uM measured up to 12 hrs by luminometric assay; format: functional, cell-based; summary of the method: as §2
[20] = test system: 518A2; test: Induction of apoptosis in human 518A2 cells assessed as increase of caspase 3 activity at 5 uM measured up to 12 hrs by luminometric assay; format: functional, cell-based; summary of the method: as §2
[21] = test system: HL-60; test: Induction of apoptosis in human HL60 cells assessed as increase of ratio of Bax to Bcl-2 mRNA expression at 5 uM after 6 to 18 hrs by RT-PCR analysis; format: functional, cell-based
Summary of the method: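 Real-time PCR of bax and bcl-2 mRNA in HL-60 cells after 6 h and 18 h exposure to test compound. Each gene was normalised to GAPDH, and the bax/bcl-2 expression ratio was reported.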

[22] = test system: 518A2; test: Induction of apoptosis in human 518A2 cells assessed as increase of ratio of Bax to Bcl-2 mRNA expression at 5 uM after 6 to 18 hrs by RT-PCR analysis; format: functional, cell-based
Summary of the method: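 518A2 cells exposed to 5 µM compound for 6 h or 18 h. bax and bcl-2 mRNA quantified by real-time PCR, normalised to GAPDH, and expressed as the bax/bcl-2 ratio.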

[23] = test system: 518A2; test: Induction of apoptosis in human 518A2 cells assessed as appearance of intact mitochondria in cytosol at 5 uM after 6 hrs using JC1 dye relative to control; format: functional
Summary of the method: (§3)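 Mitochondrial membrane potential measured with JC-1. Cells exposed to 5 µM compound for 6 or 18 h, pelleted at 400 g, stained with 0.2× JC-1 at 37 °C for 15 min (HL-60) or 35 min (518A2), washed and resuspended in PBS. Red fluorescence (ex 585/em 590 nm) and green (ex 510/em 527 nm) read; red/green ratio relative to untreated controls (100%). Mean ± SD, four independent experiments.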

[24] = test system: 518A2; test: Induction of apoptosis in human 518A2 cells assessed as appearance of intact mitochondria in cytosol at 5 uM after 18 hrs using JC1 dye relative to control; format: functional; summary of the method: as §3
[25] = test system: HL-60; test: Induction of apoptosis in human HL60 cells assessed as appearance of intact mitochondria in cytosol at 5 uM after 18 hrs using JC1 dye relative to control; format: functional; summary of the method: as §3
[26] = Cytotoxicity against human 518A2 cells assessed as increase in ROS production at 5 uM after 24 hrs by NBT reduction assay relative to control; format: functional
Summary of the method: (§4)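 NBT assay. HL-60 cells (0.5×10⁶/mL) or trypsinised 518A2 cells (5×10⁴/mL) pre-incubated 24 h at 37 °C, then given compound at a final 5 µM for 24 or 72 h. Medium removed; cells incubated with 0.1% NBT for 1 h (HL-60) or 4 h (518A2). Diformazan dissolved in 2 M KOH/DMSO; A630 read against 405 nm. Given as % of untreated controls; double quadruplicates.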

[27] = test system: HL-60; test: Cytotoxicity against human HL60 cells assessed as increase in ROS production at 5 uM after 72 hrs by NBT reduction assay relative to control; format: functional; summary of the method: as §4

With `COc1cccc2c1C(=O)c1c(O)c3c(c(O)c1C2=O)C[C@@](O)(/C(CO)=N/NC(=O)CCCCCCCCCCC(=O)O[C@@H]1C[C@H](C)CC[C@H]1C(C)C)C[C@@H]3O[C@H]1C[C@H](N)[C@H](O)[C@H](C)O1.Cl` the Activity [1] was “Active”, the IC50 [2] was 0.23 µM and the IC50 [3] was 0.06 µM. The IC50 [4] was 0.3 µM, the IC50 [5] was 0.25 µM and the IC50 [6] was 0.11 µM. It also gave an IC50 [7] of 30.5 µM, an IC50 [8] of 8.8 µM and an IC50 [9] of 7.1 µM. It also gave an IC50 [10] of 2.6 µM, an IC50 [11] of 2.6 µM and an IC50 [12] of 0.67 µM. For the same molecule, the Activity [13] was 200 nM, the “Ratio IC50” value [14] was 1.6 and the Activity [15] was “Active”. The Activity [16] was “Active”, the Activity [17] was “Active” and the Activity [18] was “Active”. The Activity [19] was “inactive”, the Activity [20] was “inactive” and the Activity [21] was “Active”. The Activity [22] was “Active”, the Activity [23] was 108% and the Activity [24] was 71%. For the same molecule, the Activity [25] was 23%, the Activity [26] was 3.3% and the Activity [27] was 5.9%.
